Test results reported in publication PMC9999367 (RSC Advances, 2023).
Blank lines part the entries; values can stand above or below the molecule they belong to.

Columns and labels:
[1] = Stability of stock and working standard solutions at refrigerated conditions; type: physicochemical; settings: for stability of stock solutions (1 mg mL^−1): refrigerator (8 °C), at least one month, DMSO/acetonitrile; for Recovery (%): 30 days at 8 °C
In short: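 Stocks were made at 1 mg mL−1: analyte dissolved in 1 mL DMSO, made up with acetonitrile. They were held refrigerated at 8 °C. Working solutions were diluted in acetonitrile to 5–500 ng mL−1, with internal standard at 200 ng mL−1.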

[2] = Stability studies of DUV in human plasma samples; type: in vitro ADME
In short: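 Blank human plasma was spiked at 15, 150 and 400 ng mL−1 with internal standard at 200 ng mL−1. Exposures: ~48 h in the autosampler, ~6 h at room temperature, three −80 °C/room-temperature freeze–thaw cycles, or 60 days at −80 °C. Samples were precipitated with an equal volume of mobile phase, vortexed, spun, filtered and run by C18 UPLC-ESI-MRM. Mean of 3.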

[3] = Pharmacokinetic study in rats after single oral dose of DUV; type: in vivo, Wistar rat
In short: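 Male Wistar rats (250 ± 30 g), acclimatised 7 days and fasted 12 h with free water, got one oral gavage dose of 25 mg kg−1 in 1% DMSO/saline. About 300 µL heparinised blood was drawn predose and at 0.25–12 h. Plasma was spun at 4500 rpm, 4 °C, 30 min, stored at −20 °C, then quantified by UPLC-ESI-MS/MS. Non-compartmental analysis, 5 rats.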

[4] = male, Wistar, rat, plasma, po, 25 mg/kg
[5] = rat plasma, single oral 25 mg kg^−1, mean of 5

- stability of stock solutions (1 mg mL^−1) [1]: stable
SMILES: Cc1cc(Nc2ncc(Cl)c(Nc3ccccc3S(=O)(=O)C(C)C)n2)c(OC(C)C)cc1C1CCNCC1 [CRB, Ceritinib]

- Recovery (%) ([1]; spiked conc. 5 ng mL^−1, mean of 3): 96.94%
- Recovery (%) ([1]; spiked conc. 15 ng mL^−1, mean of 3): 103.24%
- Recovery (%) ([1]; spiked conc. 150 ng mL^−1, mean of 3): 101.02%
- Recovery (%) ([1]; spiked conc. 400 ng mL^−1, mean of 3): 96.27%
- stability of stock and working standard solutions ([1]; 30 days at refrigerated conditions (8 °C)): stable
- stability of stock solutions (1 mg mL^−1) [1]: stable
- Recovery (%) ([2]; 60 days at −80 °C, spiked conc. 5 ng mL^−1, mean of 3): 101.51%
- Recovery (%) ([2]; 60 days at −80 °C, spiked conc. 15 ng mL^−1, mean of 3): 99.84%
- Recovery (%) ([2]; 60 days at −80 °C, spiked conc. 150 ng mL^−1, mean of 3): 101.19%
- Recovery (%) ([2]; 60 days at −80 °C, spiked conc. 400 ng mL^−1, mean of 3): 99.87%
- Recovery (%) ([2]; Autosampler (48 h), spiked conc. 5 ng mL^−1, mean of 3): 100.12%
- Recovery (%) ([2]; Autosampler (48 h), spiked conc. 15 ng mL^−1, mean of 3): 95.89%
- Recovery (%) ([2]; Autosampler (48 h), spiked conc. 150 ng mL^−1, mean of 3): 98.42%
- Recovery (%) ([2]; Autosampler (48 h), spiked conc. 400 ng mL^−1, mean of 3): 103.28%
- Recovery (%) ([2]; Bench top (6 h), room temperature, spiked conc. 5 ng mL^−1, mean of 3): 99.52%
- Recovery (%) ([2]; Bench top (6 h), room temperature, spiked conc. 15 ng mL^−1, mean of 3): 100.21%
- Recovery (%) ([2]; Bench top (6 h), room temperature, spiked conc. 150 ng mL^−1, mean of 3): 101.43%
- Recovery (%) ([2]; Bench top (6 h), room temperature, spiked conc. 400 ng mL^−1, mean of 3): 99.26%
- time stable under autosampler storage settings ([2]; autosampler storage settings): ≥ 48 h
- recovery ([2]; human, human plasma (spiked QC samples)): 95.9 to 103%
- time stable in plasma samples on the bench ([2]; room temperature, bench): at least 6 hours
- stability during freeze–thaw cycles ([2]; three freeze–thaw cycles): stable
- stability at long-term storage ([2]; −80 °C for 60 days): stable
- Cmax [3, 4]: 3800 ng/mL
- MRT [3, 4]: 1.04 h
- Tmax [3, 4]: 1.83 h
- half-life [3, 4]: 0.72 h
- k el [3, 4]: 0.000269 s⁻¹
- Area under curve ration (AUC0–t/AUC0–∞) [3, 5]: 95.69%
- Clearance (CL) [3, 5]: 14.2 mL/min/kg
- Elimination half-life time (t1/2) [3, 5]: 0.72 h⁻¹
- Volume of distribution (Vd) [3, 5]: 0.88 L/kg
SMILES: C[C@H](Nc1ncnc2nc[nH]c12)c1cc2cccc(Cl)c2c(=O)n1-c1ccccc1 [DUV, 8-chloro-2-phenyl-3-[(1S)-1-(7H-purin-6-ylamino)ethyl]isoquinolin-1-one]
